Series [1] is described as follows: Cytotoxicity against mouse J774 cells assessed as reduction in cell viability incubated for 72 hrs by MTT assay. In kind it is cell-based. Put shortly:
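J774 macrophages seeded at 1 × 10^5 cells/well overnight, then exposed to graded concentrations (7.81–500 µM) for 72 h at 37 °C, 5% CO2. MTT (5 mg/mL) added for 2 h, formazan solubilized in DMSO and read at 570 nm. CC50 taken as 50% viability loss relative to untreated cells.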
(Formazan colour is commonly taken as a measure of viable cells.)

Series [2] has as its system Leishmania donovani. Kind of series: Antileishmanial activity against amastigote stage of Leishmania donovani MHOM/IN/80/Dd8 harboring luciferase gene infected in mouse J774 cells assessed as parasite growth inhibition at 50 uM incubated for 72 hrs by Steady-Glo reagent based luciferase assay. In kind it is functional. Conditions: MHOM/IN/80/Dd8, J774. In a few lines: (§1)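 J774 murine macrophages, 4 × 10⁴ cells/well in RPMI with 10% FBS for 24 h, are infected for 24 h at 37 °C, 5% CO₂ with stationary-phase luciferase-transfected L. donovani Dd8 promastigotes at a 1:8 macrophage:parasite ratio. Compounds are dissolved in DMSO. Luminescence is read after Steady-Glo is added in PBS. IC₅₀ is taken from a four-parameter Hill nonlinear regression. Miltefosine is the reference.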

The subject of series [3] is Leishmania donovani. Description: Antileishmanial activity against log phase of Leishmania donovani MHOM/IN/80/Dd8 promastigotes assessed as reduction in cell viability by MTT assay. In kind it is functional, organism-based. To be noted: time 12-72 hrs, TDE = time-dependent effect.
The subject of series [4] is Leishmania donovani. Description: Antileishmanial activity against amastigote stage of Leishmania donovani MHOM/IN/80/Dd8 harboring luciferase gene infected in mouse J774 cells assessed as parasite killing incubated for 72 hrs by Steady-Glo reagent based luciferase assay. In kind it is functional, organism-based. To be noted: dose 3.12-50 µM. Put shortly: as §1
Series [5] relates to Leishmania donovani. Description: Induction of apoptosis in Leishmania donovani MHOM/IN/80/Dd8 promastigotes assessed as late apoptotic cells at 50 uM measured after 24 hrs by Alexa fluor488-AnnexinV/PI staining based FACSCalibur flow cytometry analysis (reference value: 0.7%). In kind it is functional. (In general: A flow cytometer gives signals particle by particle.)
The test system of series [6] is Leishmania donovani. Kind of series: Induction of mitochondrial membrane potential dysfunction in Leishmania donovani MHOM/IN/80/Dd8 promastigotes assessed as cells with mitochondrial depolarization at 50 uM incubated for 24 hrs by JC1 staining based flow cytometry (reference value: 3.63%). In kind it is functional. In a few lines: (§2)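 Promastigotes (1 × 10^6 cells/mL) exposed to 50 µM for 24–72 h, or to IC50 for 72 h. CCCP (50 µM final) served as depolarization positive control. Cells washed, stained with JC-1 (2 µM final) 30 min at 37 °C, 5% CO2. Red-to-green fluorescence shift measured by flow cytometry.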

In series [7] the test system is Leishmania donovani. Kind of series: Induction of mitochondrial membrane potential dysfunction in Leishmania donovani MHOM/IN/80/Dd8 promastigotes assessed as cells with mitochondrial depolarization at 50 uM incubated for 72 hrs by JC1 staining based flow cytometry (reference value: 3.63%). In kind it is functional.
The test system of series [8] is Leishmania donovani. Description: Induction of mitochondrial membrane potential dysfunction in Leishmania donovani MHOM/IN/80/Dd8 promastigotes assessed as cells with mitochondrial depolarization at IC50 incubated for 72 hrs by JC1 staining based flow cytometry (reference value: 6.6%). In kind it is functional. In a few lines: as §2
For series [9], the system named is Leishmania donovani. Kind of series: Antileishmanial activity against amastigote stage of Leishmania donovani MHOM/IN/80/Dd8 harboring luciferase gene infected in mouse J774 cells assessed as parasite growth inhibition by Giemsa staining based analysis. In kind it is functional, organism-based. To be noted: time 12-72 hrs, TDE = time-dependent effect. Put shortly:
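J774 macrophages are infected for 24 h with stationary-phase luciferase-transfected Dd8 promastigotes at a 1:8 ratio in chamber slides. After compound treatment, cells are fixed and Giemsa-stained, and intracellular amastigotes are counted by microscopy.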

Series [10] relates to Leishmania donovani. Description: Antileishmanial activity against amastigote stage of Leishmania donovani MHOM/IN/80/Dd8 harboring luciferase gene infected in mouse J774 cells assessed as parasite growth inhibition incubated for 72 hrs by Steady-Glo reagent based luciferase assay. To be noted: MHOM/IN/80/Dd8, J774, 72 h. In kind it is functional, organism-based. Put shortly:
as §1

The results in this text go back to ChEMBL document CHEMBL4837217, “Design, synthesis, in vitro and in vivo biological evaluation of pyranone-piperazine analogs as potent antileishmanial agents” (Eur J Med Chem, 2021).

pIC50: −log10 of the molar value.

Usually CC50 stands for the concentration at which the toxic effect on the cells reaches its halfway point. The term inhibition denotes the relative decrease from the control value, in per cent. What is called pIC50 is the IC50 on a negative log10 scale, so that one unit is a factor of ten. For the molecule `N#Cc1c(N2CCN(c3ccccc3O)CC2)cc(-c2ccccc2)oc1=O`, the CC50 at 72 h in series [1] came to 351 µM. The inhibition at 50 µM in series [2] was 95.7%. The Activity result in series [3] was “Tde”; in series [4], “Dose-Dependent Effect”; in series [5], 1.2%; in series [6], 32.9%; in series [7], 86.9%; in [8], 22.9%. Further, the Activity result in [9] is “Tde”. In addition, the pIC50 in series [10] was 4.96.
